FN deposit inh – fibronectin deposition inhibition; inhibition, % at 12.6 µM; AID 743247; AH1F fibroblasts, Alexa488-fibronectin deposition fluorescence, overnight; 0.086% of 350,000 active;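 active means mean inhibition across replicates of 30% or more, regardless of how many single replicates reach that level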;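 further: positive control wells lacked labelled fibronectin entirely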
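Test system: AH1F fibroblast monolayer depositing Alexa488-labelled fibronectin into matrix. Input: 10000 cells per well. Technique: fluorescence, ex 485 nm, em 525 nm. Buffer or medium: DMEM plus 2% serum, read in PBS. Timing: 1 h cell adhesion before compound, then overnight fibronectin incubation. Compound: single dose, pinned. Read-out basis: inhibition from reduced deposited-fibronectin fluorescence.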
FGF22 binding – binders of recombinant human FGF22 by thermal shift; Q9HCT0; SYPRO orange fluorescence; percent of sucrose octasulfate shift, DMSO zero; activity (Tm shift, normalised), % at 9.99 µM; 1.5% of 340,000 active; AID 651658;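 active means mean Tm shift, scaled 0 neutral to 100 positive control, at about 1.3% or above, every replicate too, limit read from the data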
E-selectin induc – induces E-selectin expression in human endothelial cells; P16581; HUVEC E-selectin immunofluorescence imaging; normalized: neutral wells 0, TNF-alpha wells 100; activation, % at 7.58 µM; 0.37% of 260,000 active; AID 686992;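 active means mean E-selectin-positive cell signal at least 10% of the positive control, reached in at least 60% of replicates, without over 20% cell loss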
Target sequence (P16581 whole entry, looked up): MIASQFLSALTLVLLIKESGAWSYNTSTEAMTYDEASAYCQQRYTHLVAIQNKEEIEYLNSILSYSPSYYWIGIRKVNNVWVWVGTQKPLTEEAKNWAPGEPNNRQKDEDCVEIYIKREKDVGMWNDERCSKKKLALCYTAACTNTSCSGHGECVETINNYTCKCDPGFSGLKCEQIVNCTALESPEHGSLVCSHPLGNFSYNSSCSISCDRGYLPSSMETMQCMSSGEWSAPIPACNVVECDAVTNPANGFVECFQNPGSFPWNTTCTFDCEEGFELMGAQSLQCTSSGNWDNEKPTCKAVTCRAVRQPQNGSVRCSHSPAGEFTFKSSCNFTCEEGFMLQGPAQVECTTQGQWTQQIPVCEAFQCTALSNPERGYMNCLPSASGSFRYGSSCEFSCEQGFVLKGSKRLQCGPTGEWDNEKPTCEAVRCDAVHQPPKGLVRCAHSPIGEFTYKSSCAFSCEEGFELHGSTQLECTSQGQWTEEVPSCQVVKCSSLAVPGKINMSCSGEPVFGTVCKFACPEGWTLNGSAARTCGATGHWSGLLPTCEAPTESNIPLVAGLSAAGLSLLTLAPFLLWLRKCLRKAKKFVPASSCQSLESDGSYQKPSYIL
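material = human umbilical vein endothelial cells (HUVEC), E-selectin induction | quantity = 3,000 cells/well | medium = EGM-2 growth medium on 0.1% gelatin-coated wells | technique = immunofluorescence imaging | read-out basis = % PE-positive cells | control set = TNF-alpha positive control, DMSO neutral control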
Statin myotox sup – suppressors of simvastatin-induced myotoxicity in C2C12 myotubes. rescue of ATP level, % at 7.49 µM. 0.78% of 330,000 active. ATP luminescence, 48 h; scaled: DMSO 0, geranylgeraniol control 100;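 active means mean ATP rescue above about 67%, or every replicate alone reaching that limit, limit read from the data, passing the limit was not always enough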;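 further: myotubes were challenged with 10 µM simvastatin during compound exposure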
SIRT5 block – sirtuin-5 (human) deacylase inhibition | Q9NXA8 | Purified SirT5, succinyl-peptide AMC, trypsin-coupled fluorescence | 1.1% of 330,000 active | inhibition, % at 15 µM; in the data active means inhibition above about 15%
rRNA inh HTS – selective bacterial rRNA inhibition in E. coli | E. coli WT GFP vs humanized-ribosome RFP mutants, fluorescence, 24 h; hits give low values; DMSO median 0, no signal -100 | GFP signal change (wild-type ribosome), % (no concentration beside the values) | 1.6% of 350,000 active | AID 720706;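 active means significant combined selectivity score with lowered wild-type GFP, culture density cut under 30%, mutant RFP and density less affected; inactive means any of these conditions unmet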
An asterisk follows results filed as active; . = not tested or not shown. An excerpt weighted towards active compounds, which were near 4% of everything screened.

SMILES	FN deposit inh	FGF22 binding	E-selectin induc	Statin myotox sup	SIRT5 block	rRNA inh HTS
COc1ccc(-c2csc3nc[nH]c(=O)c23)cc1	0.3	0.1	-0.4	.	22.8*	-7.7
CN1C(=O)c2cc(NC(=O)c3cnccn3)ccc2OC[C@H]2O[C@H](CC(=O)NCC3CC3)CC[C@@H]21	0.3	.	.	.	.	2.4
COc1ccc(N2CCN(c3ncnc4scc(-c5ccc(F)cc5)c34)CC2)cc1	-3.5	-0.3	.	4.1	-2.9	-23.5*
CC(/C=C/c1ccc(O)cc1)=NNc1ccccc1	7.5	0.7	-0.3	1.0	-10.1	-21.2*
CCOC(=O)c1cc(C#N)c(SCC(N)=O)[nH]c1=O	4.0	0.3	7.2	17.0	-6.6	11.8
COc1ccccc1N1CCN(CC(=O)NCc2ccc(Cl)cc2)CC1	8.5	-0.2	.	18.3	-2.3	-0.8
Cc1ccc(NC(C)C(=O)N/N=C/c2ccc([N+](=O)[O-])s2)cc1 (centres undefined)	0.9	0.0	16.0	-4.2	-2.8	-21.7*
O=C(COc1ccc(S(=O)(=O)N2CCOCC2)cc1)NCCc1ccc(Cl)cc1	-2.3	42.9*	0.8	-2.8	.	-1.0
Cc1ccc(S(=O)(=O)N2C(=O)[C@@H]3Cc4ccccc4CN3C2=O)cc1	4.1	0.0	0.0	15.8	17.0*	19.0
CCOC(=O)c1cc(C#N)c(SCC(=O)Nc2ccc(C(C)=O)cc2)[nH]c1=O	7.6	1.4*	-1.7	.	-3.4	-10.8
COC(=O)[C@H](Cc1ccccc1)NC(=O)N1CCN(c2ccc(F)cc2)CC1	-3.8	0.0	0.1	3.2	-0.8	-19.6*
Cn1cc(/C=N/NC(=O)c2cc3cc(Br)ccc3o2)c2ccccc21	4.9	-0.2	-0.2	.	-6.1	1.3
COc1ccc(C(=O)/C=C/c2ccccc2)c(OC)c1	.	0.0	.	-5.9	6.2	5.6
CCc1ccccc1OCC(=O)NNCC(=O)Nc1cccc(C#N)c1	-4.1	0.0	.	1.1	0.0	-19.5*
CC(C)NC(=O)N(C)C[C@H]1OCCCC[C@H](C)Oc2ccc(NC(=O)Cc3ccccc3)cc2C(=O)N([C@H](C)CO)C[C@@H]1C	2.0	-0.4	-0.2	.	-0.8	-1.3
Cc1ccc(OCC(=O)N2N=C(c3ccc(Cl)cc3)CC2c2ccco2)c([N+](=O)[O-])n1 (centres undefined)	1.8	0.4	.	.	4.5	-1.5
O=C(Nc1ccc([N+](=O)[O-])cc1)c1cccc(S(=O)(=O)Nc2cccnc2)c1	-0.5	0.0	1.9	7.1	-5.7	-3.6
CC(=O)Nc1ccc(-c2csc(N/N=C(/C)c3ccccc3)n2)cc1	-3.7	0.1	.	.	-4.9	-8.2
CN(C)/C=N/c1nc2ccc3c(c2s1)CCCC3	.	0.2	.	19.3	-2.4	-25.9*
C[C@@H](O)C#Cc1cnc2c(c1)C(=O)N([C@@H](C)CO)C[C@H](C)[C@@H](CN(C)Cc1cccc(F)c1)O2	-10.8	-0.1	0.8	15.0	-0.3	1.3
CC1=C(C(=O)OC2CCCC2)C(c2ccc(C)o2)C2=C(CC(c3cccs3)CC2=O)N1 (centres undefined)	-4.1	.	2.0	101.6*	.	.
COC(c1ccccc1)c1nnc(CCC(=O)N(C)CCc2ccccc2)o1 (centres undefined)	-4.4	43.7*	.	.	2.9	.
CN(C)C(=O)c1ccc(-c2ccccc2[C@@H]2[C@H](C#N)N(C(=O)C3CCCC3)[C@H]2CO)cc1	4.1	.	-0.1	.	1.5	5.1
O=C(NCc1ccc(Cl)cc1)c1ccc2c(=O)n(CC3CCCO3)c(=S)[nH]c2c1 (centres undefined)	2.6	0.2	0.0	-12.6	16.0*	7.2
O=C(C[n+]1cc(-c2ccc(Cl)cc2)n2c1CCC2)N1c2ccccc2Sc2ccccc21	-1.6	.	1.3	.	.	.
O=[N+]([O-])c1ccc2nc(C(O)C(O)c3nc4ccc([N+](=O)[O-])cc4[nH]3)[nH]c2c1 (centres undefined)	6.4	-0.1	.	-4.1	99.8*	9.6
CC(C)C#Cc1ccc2c(c1)O[C@H](CN(C)C(=O)c1ccccn1)[C@@H](C)CN([C@@H](C)CO)S2(=O)=O	.	0.8	0.1	1.1	4.2	-2.7
COc1ccc(OC)c(C2Nc3ccccc3NC3=C2C(=O)CC(C)(C)C3)c1 (centres undefined)	1.0	-0.2	.	27.0	19.6*	24.0
